Assay results: ChEMBL document CHEMBL4270600, “Pyrazinyl ureas revisited: 1-(3-(Benzyloxy)pyrazin-2-yl)-3-(3,4-dichlorophenyl)urea, a new blocker of Aβ-induced mPTP opening for Alzheimer's disease” (Eur J Med Chem, 2018)

Experiments:
[1] = target: Peptidyl-prolyl cis-trans isomerase F, mitochondrial (Mus musculus) (UniProt Q99KR7); experiment: Blockade of amyloid beta (1 to 42)-induced cypD-mediated mPTP opening in mouse HT22 cells assessed as green to red fluorescence ratio at 5 uM preincubated for 10 mins followed by amyloid beta (1 to 42) addition measured at 1 hr time interval for 3 hrs by JC-1 staining based fluorescence assay (reference value: 100%); type: cell-based
Sequence of Peptidyl-prolyl cis-trans isomerase F, mitochondrial (Mus musculus) (Q99KR7 whole entry): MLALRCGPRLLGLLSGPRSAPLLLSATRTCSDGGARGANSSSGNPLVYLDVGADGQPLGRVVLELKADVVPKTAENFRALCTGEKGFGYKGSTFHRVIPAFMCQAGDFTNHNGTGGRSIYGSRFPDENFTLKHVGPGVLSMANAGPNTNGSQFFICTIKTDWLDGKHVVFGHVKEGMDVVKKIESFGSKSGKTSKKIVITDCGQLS
Procedure, shortened: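 HT-22 mouse hippocampal cells were grown in DMEM with 10% FBS and seeded at 30,000/well the day before. They were loaded with 7.5 μM JC-1 (final) in phenol red-free Opti-MEM for 1 h 15 min at 37 °C, then PBS-washed. Test agent at 5 μM in Opti-MEM was added for 10 min at 37 °C, then 5 μM Aβ1–42 solution. Red (ex 530/em 580) and green (ex 485/em 530) fluorescence was read hourly for 3 h. The green/red ratio was expressed as percent change normalized to vehicle control (100%), from duplicate averages.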

HT-22 [2] = experiment: Induction of mitochondrial energy production impairment in mouse HT22 cells assessed as ATP production at 5 uM after 7 hrs by luciferase reporter gene assay relative to control; type: cell-based; conditions: ht-22, 7 h
Procedure, shortened: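 HT-22 cells were seeded at 10,000/well the day before. Test agent was added as a 10 μM solution (25 μL) without Aβ and incubated 7 h at 37 °C. Cells were PBS-washed and lysed in 1% Triton X-100/TBST, and protein was measured by BCA. Equal lysate amounts were assayed for ATP by luciferase kit. Levels were expressed relative to vehicle control, from duplicate averages.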

HT-22 [3] = experiment: Neuroprotection against amyloid beta (1 to 42)-induced deterioration of mitochondrial ATP production in mouse HT22 cells assessed as ATP recovery at 5 uM preincubated for 10 mins followed by amyloid beta (1 to 42) addition and measured after 7 hrs by luciferase reporter gene assay relative to control; type: functional
Procedure, shortened: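 HT-22 cells were seeded at 10,000/well the day before. Test agent was added as a 10 μM solution (25 μL) for 10 min at 37 °C, then 25 μL of 10 μM Aβ1–42 solution, followed by 7 h at 37 °C. Lysates (1% Triton X-100/TBST) were equalized by BCA protein and assayed for ATP with a luciferase kit. Vehicle control was subtracted, and percent recovery was calculated against Aβ-treated vehicle control, from duplicate averages.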

[4] = Cytotoxicity against mouse HT22 cells assessed as cell viability at 5 uM after 24 hrs by MTT assay relative to control; type: cell-based, HT-22; conditions: read-out: Activity
Procedure, shortened: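 HT-22 cells were seeded at 5000/well and treated with 5 μM test agent for 24 h at 37 °C. MTT was added for 2 h at 37 °C. Formazan was dissolved in 10% Triton X-100 in isopropanol with 0.1 M HCl for 1 h at room temperature. Absorbance was read at 570 nm, vehicle control subtracted, and viability expressed as percent of control, from duplicate averages.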

[5] = target: Voltage-gated inwardly rectifying potassium channel KCNH2 (Homo sapiens, UniProt Q12809); experiment: Displacement of [3H]-astemizole from human ERG expressed in HEK293 cell membranes after 1 hr by microbeta counting method
Sequence of Voltage-gated inwardly rectifying potassium channel KCNH2 (Q12809 whole entry): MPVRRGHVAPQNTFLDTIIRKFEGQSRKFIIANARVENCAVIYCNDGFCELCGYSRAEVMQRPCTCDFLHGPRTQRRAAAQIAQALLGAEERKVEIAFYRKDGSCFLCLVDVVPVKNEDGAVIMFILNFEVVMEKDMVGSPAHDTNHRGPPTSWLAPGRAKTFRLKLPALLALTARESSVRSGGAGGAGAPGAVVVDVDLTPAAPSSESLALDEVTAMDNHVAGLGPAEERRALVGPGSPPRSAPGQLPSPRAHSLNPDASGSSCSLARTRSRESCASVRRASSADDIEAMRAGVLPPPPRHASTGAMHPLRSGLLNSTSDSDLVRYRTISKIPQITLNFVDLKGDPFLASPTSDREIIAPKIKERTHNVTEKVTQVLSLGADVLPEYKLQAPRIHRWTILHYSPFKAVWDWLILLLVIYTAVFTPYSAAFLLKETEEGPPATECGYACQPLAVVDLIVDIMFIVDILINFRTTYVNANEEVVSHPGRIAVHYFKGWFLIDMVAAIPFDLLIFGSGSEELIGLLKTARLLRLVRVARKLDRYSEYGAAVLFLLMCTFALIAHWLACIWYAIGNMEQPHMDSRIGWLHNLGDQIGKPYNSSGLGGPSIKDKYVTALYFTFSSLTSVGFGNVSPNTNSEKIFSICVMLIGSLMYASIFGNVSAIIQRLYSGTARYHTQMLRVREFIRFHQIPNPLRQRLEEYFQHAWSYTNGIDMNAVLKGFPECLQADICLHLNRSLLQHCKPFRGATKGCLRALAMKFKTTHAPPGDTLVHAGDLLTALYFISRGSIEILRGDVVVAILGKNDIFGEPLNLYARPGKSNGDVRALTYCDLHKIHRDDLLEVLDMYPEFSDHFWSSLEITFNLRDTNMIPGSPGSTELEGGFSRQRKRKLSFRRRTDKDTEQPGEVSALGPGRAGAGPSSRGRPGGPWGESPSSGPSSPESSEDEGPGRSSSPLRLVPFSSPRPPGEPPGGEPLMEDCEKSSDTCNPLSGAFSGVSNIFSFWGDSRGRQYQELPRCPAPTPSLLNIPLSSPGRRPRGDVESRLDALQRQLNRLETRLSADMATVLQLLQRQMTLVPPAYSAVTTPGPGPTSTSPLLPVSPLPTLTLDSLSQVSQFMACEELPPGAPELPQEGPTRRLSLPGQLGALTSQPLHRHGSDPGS
Procedure, shortened: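 Radioligand binding used 2.5 µg HEK-293 membranes expressing human ERG in 50 mM Hepes pH 7.4, 60 mM KCl, 0.1% BSA, with 4 nM [³H]astemizole. Incubation was 1 h at room temperature, followed by filtration through PEI-presoaked filtermat and scintillation counting. Non-specific binding was defined with 0.1 µM astemizole. Each competitor was tested at 5–6 concentrations in duplicate tubes, with isotherms from two assays.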

CCNC(=O)Nc1nccnc1OCc1cccc(Cl)c1
Ratio [1]: 60%

O=C(Nc1cccc(F)c1)Nc1nccnc1OCc1cccc(Cl)c1
Ratio [1]: 50%

CC(C)(C)CC(C)(C)NC(=O)Nc1nccnc1OCc1cccc(F)c1
Ratio [1]: 29% | Activity (HT-22 [2]): 98.9% | Activity (HT-22 [3]): 32.9%

O=C(Nc1cccc(Cl)c1)Nc1nccnc1OCc1cccc(F)c1
Ratio [1]: 39%

CN1CCN(CCNC(=O)Nc2nccnc2OCc2ccccc2)CC1
Ratio [1]: 43% | Activity (HT-22 [2]): 97.2% | Activity (HT-22 [3]): 0.7%

O=C(Nc1ccccc1)Nc1nccnc1OCc1cccc(F)c1
Ratio [1]: 30%

O=C(Nc1nccnc1OCc1ccc(Cl)cc1)Nc1cccc2ccccc12
Ratio [1]: 60%

O=C(Nc1ccc(Cl)c(Cl)c1)Nc1nccnc1OCc1ccccc1
Ratio [1]: 29% | viability at 24 h, 5 µM [4]: 139% | IC50 [5]: 11.3 µM | Activity (HT-22 [2]): 148.6% | Activity (HT-22 [3]): 71.2%

CC(C)(C)CC(C)(C)NC(=O)Nc1nccnc1OCc1ccc(F)cc1
Ratio [1]: 17%

O=C(NCCCl)Nc1nccnc1OCc1cccc(Cl)c1
Ratio [1]: 73%

O=C(NCCCl)Nc1nccnc1OCc1ccccc1
Ratio [1]: 53%

NC(=O)CN1CCCC1=O [PIRACETAM]
Activity (HT-22 [2]): 88% | Activity (HT-22 [3]): 127%

CC(C)(C)NC(=O)Nc1nccnc1OCc1cccc(F)c1
Ratio [1]: 55%

O=C(Nc1ccccc1)Nc1nccnc1OCc1ccccc1Cl
Ratio [1]: 39% | Activity (HT-22 [2]): 66.9%

CC(C)(C)CC(C)(C)NC(=O)Nc1nccnc1OCc1ccccc1
Ratio [1]: 25% | Activity (HT-22 [2]): 86% | Activity (HT-22 [3]): -59%

O=C(Nc1nccnc1OCc1ccccc1)NC1CCCCCC1
Ratio [1]: 33% | viability at 24 h, 5 µM [4]: 59% | Activity (HT-22 [2]): 103.4% | Activity (HT-22 [3]): 45.7%

CN1CCN(CCNC(=O)Nc2nccnc2OCc2cccc(Cl)c2)CC1
Ratio [1]: 34% | Activity (HT-22 [2]): 96.1% | Activity (HT-22 [3]): 17.7%

CN1CCN(CCNC(=O)Nc2nccnc2OCc2ccccc2Cl)CC1
Ratio [1]: 34%

O=C(Nc1cccc(Cl)c1)Nc1nccnc1OCc1ccccc1Cl
Ratio [1]: 55%

CC(C)(C)CC(C)(C)NC(=O)Nc1nccnc1OCc1ccc(Cl)cc1
Ratio [1]: 35% | Activity (HT-22 [2]): 85.7% | Activity (HT-22 [3]): -1.7%

O=C(Nc1ccccc1)Nc1nccnc1OCc1ccccc1
Ratio [1]: 44%

O=C(NCCN1CCNCC1)Nc1nccnc1OCc1ccccc1Cl
Ratio [1]: 37% | Activity (HT-22 [2]): 70%

CC(C)(C)NC(=O)Nc1nccnc1OCc1ccccc1
Ratio [1]: 51%

O=C(Nc1cccc(Cl)c1)Nc1nccnc1OCc1cccc(Cl)c1
Ratio [1]: 29% | Activity (HT-22 [2]): 85.4% | Activity (HT-22 [3]): -3.5%

CC(C)(C)NC(=O)Nc1nccnc1OCc1ccccc1Cl
Ratio [1]: 28% | Activity (HT-22 [2]): 55.3%

CC(C)(C)CC(C)(C)NC(=O)Nc1nccnc1OCc1ccccc1Cl
Ratio [1]: 59%

O=C(NCCCl)Nc1nccnc1OCc1ccccc1Cl
Ratio [1]: 72%

O=C(NCc1ccccc1)Nc1nccnc1OCc1ccccc1Cl
Ratio [1]: 33% | viability at 24 h, 5 µM [4]: 84.8% | Activity (HT-22 [2]): 96.9% | Activity (HT-22 [3]): 71.3%

O=C(Nc1ccccc1)Nc1nccnc1OCc1cccc(Cl)c1
Ratio [1]: 59%
